Converted amounts (≈) assume the structure as drawn. A value given as a limit tells only on which side of the number the result lay.

A short description of data set [1]: AUC in rat at 2.8 mg/kg, iv. Set-up: dose 2.8 mg/kg, route intravenous. The settings on record: plasma. Format: ADME, organism-based.
Data set [2] in a line: Oral bioavailability in rat at 2.8 mg/kg. It is filed as ADME, organism-based. The settings on record: in vivo.
The subject of data set [3] is Rattus norvegicus. Description: Volume of distribution at steady state in rat at 2.8 mg/kg, po and iv. It is filed as ADME, organism-based. Set-up: dose 2.8 mg/kg, route oral. The settings on record: in vivo.
Data set [4] in a line: Solubility of the compound. It is filed as physicochemical.
Data set [5] is described as follows: Half life in rat at 2.8 mg/kg, po and iv. Format: ADME, organism-based. Set-up: dose 2.8 mg/kg, route oral. The settings on record: in vivo.
The nature of data set [6]: Permeability across human Caco2 cells. It is filed as ADME, cell-based. The note with it: Caco-2, read-out: permeability.
Data set [7] is described as follows: AUC in rat at 2.8 mg/kg, po. It is filed as ADME, organism-based. Details: dose 2.8 mg/kg, route oral. The settings on record: plasma.
The test system of data set [8] is Hepatitis C virus. Description: Antiviral activity against HCV genotype 1b infected in human Huh7 cells assessed as inhibition of viral replication by FRET assay. Format: functional, organism-based, Hepacivirus hominis. The settings on record: Huh-7. The procedure, abridged:
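Replicon potency values are the means of at least two experiments.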

Data set [9] concerns Bovine viral diarrhea virus 1. Description: Antiviral activity against BVDV1. The note with it: Bovine viral diarrhea virus isolates and strains. It is filed as functional, organism-based.
The nature of data set [10]: Cytotoxicity against human HuH7 cells after 72 hrs by Alamar Blue assay. Format: cell-based. The note with it: Huh-7 cells.
Data set [11] can be described thus: Metabolic stability in rat liver microsomes assessed as compound remaining after 10 mins. It is filed as ADME, Microsome. The note with it: read-out: Stability.
Data set [12] is described as follows: Cmax in rat at 2.8 mg/kg, po and iv. It is filed as ADME, organism-based. Set-up: dose 2.8 mg/kg, route oral. The settings on record: in vivo.
Data set [13] is described as follows: Oral bioavailability in rat at 1.8 mg/kg. It is filed as ADME, organism-based. The settings on record: in vivo.
Data set [14] is described as follows: AUC in rat at 1.8 mg/kg, iv. It is filed as ADME, organism-based. Details: dose 1.8 mg/kg, route intravenous. The settings on record: plasma.
A short description of data set [15]: AUC in rat at 1.8 mg/kg, po. Format: ADME, organism-based. Set-up: dose 1.8 mg/kg, route oral. The settings on record: plasma.
A short description of data set [16]: Half life in rat at 1.8 mg/kg, po and iv. It is filed as ADME, organism-based. Details: dose 1.8 mg/kg, route oral. The settings on record: in vivo.
Data set [17] in a line: Cmax in rat at 1.8 mg/kg, po and iv. The note with it: in vivo. Set-up: dose 1.8 mg/kg, route oral. Format: ADME, organism-based.
Data set [18] concerns Rattus norvegicus. Nature of the data set: Volume of distribution at steady state in rat at 1.8 mg/kg, po and iv. The note with it: in vivo. Set-up: dose 1.8 mg/kg, route oral. It is filed as ADME, organism-based.
Data set [19] in a line: AUC in rat at 1.6 mg/kg, iv. Format: ADME, organism-based. Details: dose 1.6 mg/kg, route intravenous. The settings on record: plasma.
A short description of data set [20]: Half life in rat at 1.6 mg/kg, po and iv. Format: ADME, organism-based. Details: dose 1.6 mg/kg, route oral. The note with it: in vivo.
Data set [21] relates to Rattus norvegicus. Nature of the data set: Volume of distribution at steady state in rat at 1.6 mg/kg, po and iv. It is filed as ADME, organism-based. The note with it: in vivo. Set-up: dose 1.6 mg/kg, route oral.
In data set [22] the test system is Rattus norvegicus. Description: AUC in rat at 2.5 mg/kg, iv. It is filed as ADME, organism-based, Plasma. Set-up: dose 2.5 mg/kg, route intravenous. The settings on record: in vivo.
In data set [23] the test system is Rattus norvegicus. Description: Volume of distribution at steady state in rat at 2.5 mg/kg, po and iv. The note with it: in vivo. Details: dose 2.5 mg/kg, route oral. It is filed as ADME, organism-based.
The nature of data set [24]: Half life in rat at 2.5 mg/kg, po and iv. It is filed as ADME, organism-based. Set-up: dose 2.5 mg/kg, route oral. The note with it: in vivo.

For `O=C(Nc1ccc(/C=C/c2ccc(NC(=O)[C@@H]3CCCN3C(=O)CC3CC3)cc2)cc1)[C@@H]1CCCN1C(=O)CC1CC1`, the AUC in data set [1] worked out at 18500 ng·h/mL; in [7], 11900 ng·h/mL. The bioavailability in data set [2] is 64%. The compound also showed a Vdss in [3] of 0.8 L/kg. For the same compound, the concentration in solution in data set [4] (solubility) came to 4.4 µg/mL (≈ 7.74 µM). The half-life in [5] was 4.9 h. The Papp in [6] is 0.4 ×10⁻⁶ cm/s. The EC50 in [8] was 0.062 µM; in data set [9] it was greater than 10 µM. For the same compound, in data set [10], the CC50 at 72 h was greater than 10 µM. For the same compound, the remaining at 10 min in data set [11] was determined as 84%. This compound came in with a Cmax in data set [12] of 1500 ng/mL.

For the compound `O=C(Nc1ccc(/C=C/c2ccc(NC(=O)[C@@H]3CCCN3C(=O)Cc3cccnc3)cc2)cc1)[C@@H]1CCCN1C(=O)Cc1cccnc1`, the bioavailability in data set [13] came to 10%. The figures for the AUC in [14] and in data set [15] were 3080 ng·h/mL and 322 ng·h/mL, respectively. For the same compound, in [4], the solubility turned out to be 53 µg/mL (≈ 82.5 µM). Further, the Papp in data set [6] was 1.6 ×10⁻⁶ cm/s. In [16], this compound had a half-life of 9.3 h. Besides, in data set [17], the peak level (Cmax) was 120 ng/mL. In addition, the EC50 in [8] was 0.000784 µM; in [9] it was greater than 10 µM. Also, the Vdss in data set [18] came out at 2.9 L/kg. The compound further came in with a 50% cytotoxic concentration (CC50) at 72 h in data set [10] greater than 10 µM. For the same compound, in data set [11], the remaining at 10 min came to 88%.

As for `O=C(Nc1ccc(/C=C/c2ccc(NC(=O)[C@@H]3CCCN3C(=O)OCc3ccccc3)cc2)cc1)[C@@H]1CCCN1C(=O)OCc1ccccc1`, the bioavailability in data set [13] came to 2%. Moreover, the area under the curve (AUC) in [14] amounted to 1620 ng·h/mL; in [15], 37 ng·h/mL. The compound also yielded a solubility in data set [4] of less than 1 µg/mL. In data set [16], this compound showed a half-life of 4.6 h. Moreover, the Cmax in data set [17] worked out at 4 ng/mL. In addition, the EC50 in data set [8] was 0.00897 µM; in data set [9], greater than 10 µM. In [18], this compound displayed a Vdss of 4.3 L/kg. The compound further gave a CC50 at 72 h in [10] greater than 10 µM. In data set [11], the remaining at 10 min stood at 77%.

For `O=C(Nc1ccc(/C=C/c2ccc(NC(=O)[C@@H]3C[C@@H](O)CN3C(=O)OCc3ccccc3)cc2)cc1)[C@@H]1C[C@@H](O)CN1C(=O)OCc1ccccc1`, the AUC in [19] is 2450 ng·h/mL. Further, in data set [20], the half-life was 6.4 h. In data set [6], the Papp was 3.5 ×10⁻⁶ cm/s. The concentration for a half-maximal effect (EC50) in data set [8] is 0.0289 µM; in data set [9], greater than 10 µM. For the same compound, the CC50 at 72 h in data set [10] was greater than 10 µM. Further, the remaining at 10 min in data set [11] came out at 99%. Moreover, the Vdss in data set [21] turned out to be 1 L/kg.

Consider `CC(=O)N1CCC[C@H]1C(=O)Nc1ccc(/C=C/c2ccc(NC(=O)[C@@H]3CCCN3C(=O)Cc3ccccc3)cc2)cc1`, for which, in [22], the AUC was 101535 ng·h/mL. Also, the Papp in [6] is less than 1.5 ×10⁻⁶ cm/s. Moreover, in data set [23], the Vdss amounted to 1.2 L/kg. Further, the results for the EC50 in data set [8] and in [9] were 0.0015 µM and greater than 10 µM, respectively. Moreover, the half-life in data set [24] was 5.2 h. In data set [10], this compound had a CC50 at 72 h greater than 10 µM. The remaining at 10 min in data set [11] was determined as 82%.

Consider `Cn1cc(C(=O)N2CCC[C@H]2C(=O)Nc2ccc(/C=C/c3ccc(NC(=O)[C@@H]4CCCN4C(=O)c4cn(C)c5ccccc45)cc3)cc2)c2ccccc21`, for which the EC50 in data set [8] was 0.14 µM; in data set [9], greater than 10 µM. Also, the CC50 at 72 h in data set [10] is greater than 10 µM.

For the compound `O=C(Nc1ccc(/C=C/c2ccc(NC(=O)[C@@H]3C[C@H](O)CN3C(=O)OCc3ccccc3)cc2)cc1)[C@@H]1C[C@H](O)CN1C(=O)OCc1ccccc1`, the concentration giving a half-maximal response (EC50) in data set [8] is 0.0115 µM; in data set [9], greater than 10 µM. The compound also gave a CC50 at 72 h in [10] greater than 10 µM.

Consider `CCc1ccccc1C(=O)N1CCC[C@H]1C(=O)Nc1ccc(/C=C/c2ccc(NC(=O)[C@@H]3CCCN3C(=O)c3ccccc3CC)cc2)cc1`, for which the EC50 in data set [8] is 1.13 µM; in data set [9], greater than 10 µM. The compound also registered a CC50 at 72 h in [10] greater than 10 µM.

Turning to `O=C(Nc1ccc(/C=C/c2ccc(NC(=O)[C@@H]3CCCN3C(=O)c3ccccc3)cc2)cc1)[C@@H]1CCCN1C(=O)c1ccccc1`, the EC50 in data set [8] is 0.102 µM; in [9], greater than 10 µM. Besides, in [10], the CC50 at 72 h was greater than 10 µM.

Consider `CO[C@H]1C[C@@H](C(=O)Nc2ccc(/C=C/c3ccc(NC(=O)[C@@H]4C[C@H](OC)CN4C(=O)OCc4ccccc4)cc3)cc2)N(C(=O)OCc2ccccc2)C1`, for which the EC50 in data set [8] was less than 0.005 µM; in [9], greater than 10 µM. Also, the cytotoxic concentration (CC50) at 72 h in [10] was greater than 10 µM.

Values taken from ChEMBL document CHEMBL2146359, “HCV NS5A replication complex inhibitors. Part 2: investigation of stilbene prolinamides” (Bioorg Med Chem Lett, 2012).
